# Source: PubChem (Johns Hopkins Ion Channel Center)
# The list is not random: actives were taken first. Their share in the collection is about 3.5%.
# RGS4 inh – RGS4 inhibitors, primary screen, cell-based, HEK293 M3R inducible RGS4, calcium flux; Regulator of G-protein signaling 4 (Homo sapiens), P49798; B-score at 10 µM; AID 463165, 2010; 0.45% of 310,000 active; Fluo-4 calcium flux; active compounds read high; triggered by carbachol at its EC20;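 active means B-score, a plate-corrected calcium signal, over three deviations above library mean, with baseline fluorescence within five deviations of library mean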;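 further: RGS4 expression induced by doxycycline in cells with stable M3 receptor; B-score is computed from the integrated fluorescence ratio over baseline after carbachol; higher B-score means a larger calcium signal and so more RGS4 inhibition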
# Target sequence (P49798 whole entry, looked up): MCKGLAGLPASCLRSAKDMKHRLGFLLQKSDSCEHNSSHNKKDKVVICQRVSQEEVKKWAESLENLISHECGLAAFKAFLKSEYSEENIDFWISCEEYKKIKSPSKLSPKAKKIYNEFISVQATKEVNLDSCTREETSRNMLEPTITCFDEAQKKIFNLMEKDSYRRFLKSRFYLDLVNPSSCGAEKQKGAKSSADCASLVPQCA
# RGS4 act – RGS4 potentiators or activators, primary screen, cell-based, HEK293 M3R inducible RGS4, calcium flux; carbachol calcium flux Fluo4; active compounds read low; B-score at 10 µM; 0.92% of 310,000 active; AID 463111, 2010;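 active means B-score of the integrated calcium signal more than 4 SD below the library mean, with starting fluorescence not abnormally high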;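 further: negative B-score means reduced calcium response which marks RGS4 activation or potentiation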
#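 Also added: carbachol at ECmax as muscarinic agonist stimulus; Assay system: HEK293 cells with stable M3R and inducible RGS4; Timing: overnight RGS4 induction, 30 min dye load 37 °C, 20 min compound RT; Measured by: Fluo4-AM (2 µM) calcium-flux fluorescence, kinetic read.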
# MrgX1 allo act – positive allosteric modulators of MrgX1, primary screen, HEK293 cells, Fluo-4 calcium flux | Mas-related G-protein coupled receptor member X1 (Homo sapiens), Q96LB2 | AID 588675, 2011 | B-score at 10 µM | FDSS; active compounds read high | 0.63% of 310,000 active;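 active means plate-corrected calcium response at least 3 library SD above typical, normal starting fluorescence, not activating the receptor alone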;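 further: compound read alongside a low EC10 to EC30 dose of BAM8-22 agonist; peak minus trough fluorescence over baseline measured at the second addition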
# Target sequence (Q96LB2 whole entry, looked up): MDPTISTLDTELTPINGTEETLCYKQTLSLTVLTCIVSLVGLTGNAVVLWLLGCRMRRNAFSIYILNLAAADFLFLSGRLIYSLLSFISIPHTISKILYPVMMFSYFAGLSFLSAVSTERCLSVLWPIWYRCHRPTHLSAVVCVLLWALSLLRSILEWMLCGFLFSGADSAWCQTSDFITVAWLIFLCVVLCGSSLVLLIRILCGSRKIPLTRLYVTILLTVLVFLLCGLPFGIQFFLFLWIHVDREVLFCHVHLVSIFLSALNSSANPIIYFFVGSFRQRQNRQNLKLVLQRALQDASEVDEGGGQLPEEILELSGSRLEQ
# MrgX1 antagonist – antagonists of human MrgX1 receptor, primary screen, HEK293 cells, Fluo-4 calcium flux; 1.3% of 310,000 active; AID 588676, 2011; Mas-related G-protein coupled receptor member X1 (Homo sapiens), Q96LB2; B-score at 10 µM; BAM8-22 antagonism; active compounds read low;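 active means calcium-response B-score plate-corrected more than 3 library SD below zero, starting fluorescence within 5 deviations, no agonist response on first addition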;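 further: peak minus trough fluorescence over baseline after final BAM8-22 challenge near maximal dose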
# MrgX1 agonist – agonists of human MrgX1 receptor, primary screen, HEK293 cells, Fluo-4 calcium flux; Fluo-4 calcium fluorescence, agonist mode; active compounds read high; 0.44% of 310,000 active; B-score at 10 µM;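 active means calcium response B-score plate-corrected fluorescence ratio at least 3 library SD, with starting fluorescence B-score inside 5 SD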
#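 Test system: HEK293 cells stably expressing human MrgX1 receptor; amount: 15,000 cells per well; doses: compound delivered in addition one of three; times: overnight plating before 1 h dye loading; detection: Fluo-4 NW calcium-flux fluorescence, kinetic read; read-out basis: B-scored fluorescence response ratio; controls: positive and negative controls per plate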
# MrgX1 ag confirm – MrgX1 receptor agonists, duplicate retest, confirmation, HEK293 cells, Fluo-4 calcium flux | shares compounds with MrgX1 agonist | AID 602412, 2012 | 78% of 600 active | activation, % at 10 µM | Fluo-4 calcium fluorescence, FDSS;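 active means calcium signal rise, corrected for plate position, at least 3 library SD high, with starting brightness within 5 such deviations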
# HEK293 Ca flux – nonspecific calcium signal in parental HEK293, confirmation, counter-screen for MrgX1 antagonist project, parental HEK293 cells, Fluo-4 calcium flux. Fluo-4 calcium fluorescence, FDSS. fluorescence ratio F(max-min)/F0 at 10 µM. shares compounds with MrgX1 antagonist. 2% of 4,000 active;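 active means duplicate-averaged calcium fluorescence ratio at least three times the standard deviation of buffer wells, a nonspecific response in parental cells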
# HEK293 Ca counter – calcium response in parental HEK293 cells, primary screen, counter-screen for MrgX1 allosteric activator project, cell-based, Fluo-4 calcium flux, duplicate; fluorescence ratio F(max-min)/F0 at 10 µM; Fluo-4 fluorescence ratio; active compounds read high; shares compounds with MrgX1 antagonist; 0.4% of 4,000 active; AID 624114, 2012;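 active means calcium fluorescence ratio, averaged over duplicates, at least 3 SD of the buffer-well ratio, meaning a nonspecific response in receptor-free cells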;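 further: untransfected parental HEK293 lacking MrgX1 used as counterscreen for MrgX1 allosteric activators; fluorescence change taken during the second addition on a kinetic imager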
# HEK293 Ca cntr2 – calcium response in parental HEK293 cells, primary screen, counter-screen for MrgX1 agonist project, cell-based, Fluo-4 calcium flux, duplicate, agonist mode; shares compounds with MrgX1 antagonist; Fluo-4 calcium fluorescence (FDSS); active compounds read high; fluorescence ratio F(max-min)/F0 at 10 µM; 8.7% of 4,000 active; AID 624115, 2012;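 active means calcium fluorescence ratio at least three times the spread of buffer wells, meaning a non-specific response in parental cells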
# * hit, by the source's call; i = inactive; . = no result shown.
SMILES,RGS4 inh,RGS4 act,MrgX1 allo act,MrgX1 antagonist,MrgX1 agonist,MrgX1 ag confirm,HEK293 Ca flux,HEK293 Ca counter,HEK293 Ca cntr2
CCN(CC)CCCOc1ccc(Cl)c(Cl)c1,i,i,i,i,107*,i,i,i,i
Cn1c(=O)c(C(=O)CN2CCN(S(=O)(=O)c3ccccc3)CC2)c(N)n(Cc2ccccc2)c1=O,i,i,i,i,38*,171%*,i,i,46*
CCOCCCNCc1ccc(OCc2ccccc2Cl)cc1,i,i,i,i,i,.,.,.,.
COc1cc(CNCc2cccs2)ccc1OCc1cccs1,i,i,i,i,i,.,.,.,.
Cc1cc(N2CCOCC2)nc(NCc2ccccc2)n1,i,i,i,i,66*,294%*,i,i,i
CCN(CC)c1ccc(C=C2C(=O)OC3(CCCC3)OC2=O)cc1,i,i,i,i,74*,440%*,i,i,110*
O=S(=O)(Nc1c(O)ccc2ccccc12)c1ccccc1,i,i,i,i,29*,i,i,i,i
O=C(NCc1cccc(Cl)c1)c1ccc2c(c1)OCO2,i,i,i,i,i,.,.,.,.
COc1ccccc1C(=O)NNC(=S)NC(=O)c1cccs1,i,i,i,i,80*,476%*,i,i,111*
CCc1cccc(C)c1NC(=S)N1CCCCC1c1cccnc1 (configuration not stated),i,i,i,i,28*,100%*,i,i,48*
COc1ccc(-c2csc(NC(=O)CCN3C(=O)C4CC=CCC4C3=O)n2)cc1OC (configuration not stated),i,-7.3*,i,i,45*,i,i,i,i
CC(C)c1ccc(NC2(C#N)C(=O)Nc3ccccc32)cc1 (configuration not stated),i,i,i,i,39*,191%*,i,i,49*
CC(C)(C)Nc1c2ccccc2nc2ccccc12,i,i,i,i,35*,157%*,i,i,i
N#CC1=C(SCc2ccccc2)NC(=O)CC1c1ccco1 (configuration not stated),i,i,i,i,41*,180%*,i,i,i
CCOC(=O)CC(=O)CSc1nc2ccc(C)cc2cc1C#N,.,.,i,i,54*,367%*,i,i,75*
CCC(C)C(NC(=O)C1CCC(C)CC1)C(=O)Nc1ccc(OC)cc1 (configuration not stated),i,i,i,i,i,.,.,.,.
CSc1nnc(C)c(/C=C/Nc2ccc(F)cc2)n1,i,i,i,i,30*,152%*,i,i,i
O=C(NCc1ccc(F)cc1)C(=O)NCC1CCCN1S(=O)(=O)c1ccccc1 (configuration not stated),i,i,i,i,i,.,.,.,.
CC1Nc2ncnc(N3CCc4ccccc4C3)c2N(Cc2ccc(Cl)cc2)C1=O (configuration not stated),i,i,i,i,i,.,.,.,.
Cc1onc(-c2c(F)cccc2Cl)c1C(=O)N1C=CC(C(F)(F)F)=NCC1,i,i,i,i,i,.,.,.,.
CC(=O)c1c(N2CCN(C)CC2)nc(=S)n(-c2cc(C)ccc2C)c1C,i,i,i,i,i,.,.,.,.
CCOC(=O)c1ccc(OC)c(OC)c1Cl,i,i,i,i,i,.,.,.,.
COc1ccc(CCNc2cc(C)nc(N)n2)cc1OC,i,i,i,i,45*,242%*,i,i,i
Cc1cc(C)c2c(=O)n(CC(=O)NC3CCCC3)sc2n1,i,i,i,i,29*,183%*,i,i,i
Cc1ccc2c(c1)cc(CN(Cc1cccnc1)C(=O)c1ccccc1)c1nnnn12,i,i,i,i,i,.,.,.,.
SMILES,RGS4 inh,RGS4 act,MrgX1 allo act,MrgX1 antagonist,MrgX1 agonist,MrgX1 ag confirm,HEK293 Ca flux,HEK293 Ca counter,HEK293 Ca cntr2
CC(=O)OCCN(CCCn1c(-c2ccncc2)nc2ccccc21)c1nc(CN2CCCCC2)cs1,i,i,i,i,i,.,.,.,.
CCOC(=O)/C(C#N)=C/c1cc2ccc(C)cc2nc1Cl,i,i,i,i,i,.,.,.,.
CC(c1ccccc1)N(CCC(c1ccccc1)C1CCOC(C)(C)C1)C(=O)c1ccco1 (configuration not stated),i,i,i,i,i,.,.,.,.
Cc1ccc(-c2cc(NC(=O)CCl)n(-c3ccccc3)n2)cc1,i,i,i,i,35*,150%*,i,i,i
CSCCC(NC(=O)c1ccco1)C(=O)OC(C)C(=O)NC(=O)NC1CCCCC1 (configuration not stated),i,i,i,i,92*,397%*,i,i,86*
O=C(Nc1cccc(S(=O)(=O)N2CCCC2)c1)c1ccc2c(=O)n3c(nc2c1)CCCCC3,i,i,i,i,i,.,.,.,.
COc1cc(/C=C2/C(=N)N3C(SC)=NSC3=NC2=O)ccc1OC(=O)c1ccco1,i,i,i,i,71*,227%*,i,i,48*
O=C(COC(=O)[C@H](Cc1ccccc1)NC(=O)c1cccs1)NC1CCCCC1,i,i,i,i,30*,195%*,i,i,46*
Cc1ccc(-c2nn(-c3ccccc3)cc2CSC(=N)N)cc1,i,i,i,i,43*,182%*,i,i,i
CCOc1ccccc1/C=N/OCC(=O)NCc1ccc(F)cc1,i,i,i,i,i,.,.,.,.
